Among the data in ChEMBL document CHEMBL1143565, “Pyrido[2,3-d]pyrimidin-7-ones as specific inhibitors of cyclin-dependent kinase 4” (J Med Chem, 2005) are IC50 values, retold here.

Format in all cases: protein-complex assay
In test [1] the target is Cyclin-dependent kinase 1/cyclin B (Homo sapiens, UniProt P06493). The test can be described thus: Inhibition of [32P]ATP binding to Cyclin dependent kinase 1-cyclin B. The procedure, abridged:
(§1)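 Human recombinant Cdk–cyclin holoenzymes expressed in insect cells via baculovirus. Each reaction held 20 ng enzyme, 1 µg GST-retinoblastoma substrate and inhibitor dilutions in 20 mM Tris pH 7.4, 50 mM NaCl, 1 mM DTT, 10 mM MgCl2. Started with [32P]ATP (0.25 µCi), at 25 µM for Cdk4 or 12 µM for Cdk2/E, Cdk2/A and Cdc2/B. Ran 15 min at 25 °C. Stopped with TCA and precipitated ≥1 h at 4 °C.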

Test [2] concerns the target Cyclin-dependent kinase 2/cyclin E (Homo sapiens, UniProt P24941). The test can be described thus: Inhibition of [32P]ATP binding to Cyclin dependent kinase 2-cyclin E. The essentials: (§2)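 Human recombinant Cdk–cyclin holoenzymes expressed in insect cells via baculovirus. Each reaction held 20 ng enzyme, 1 µg GST-retinoblastoma substrate and inhibitor dilutions in 20 mM Tris pH 7.4, 50 mM NaCl, 1 mM DTT, 10 mM MgCl2. Stopped with TCA and precipitated ≥1 h at 4 °C.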

Test [3] concerns the target Cyclin-dependent kinase 2/cyclin A (Homo sapiens, UniProt P24941). The test is described as follows: Inhibition of [32P]ATP binding to Cyclin dependent kinase 2-cyclin A. The procedure, abridged:
as §2

The target in test [4] is Cyclin-dependent kinase 4/cyclin D (Homo sapiens, UniProt P11802). The test is described as follows: Inhibition of [32P]ATP binding to Cyclin dependant kinase 4-cyclin D. The essentials: as §1

A word on the IC50: it is the midpoint of a concentration-inhibition curve. Lower therefore signals greater potency in that assay. For `Cc1cc(=O)n(C2CCCC2)c2nc(Nc3ccc(N4CCOCC4)cc3)ncc12`, the IC50 is 1120 nM in test [1], greater than 5000 nM in test [2], greater than 5000 nM in test [3] and 116 nM in test [4].

Turning to `Cc1cc(=O)n(C2CCCC2)c2nc(Nc3ccc(N4CCC(CCCO)CC4)cc3)ncc12`, the IC50 in test [1] was greater than 5000 nM; in test [2], greater than 5000 nM; in test [3], greater than 5000 nM; in test [4] it was 114 nM.

For the molecule `Cc1cc(=O)n(C2CCCC2)c2nc(Nc3ccc(N4CCN(C(=O)OC(C)(C)C)CC4)cc3)ncc12`, the IC50 in test [2] was greater than 5000 nM; in test [3], greater than 5000 nM; in test [4] it was 425 nM.

For the molecule `Cc1cc(=O)n(CCC(C)C)c2nc(Nc3ccc(N4CCNCC4)cc3)ncc12`, the IC50 is greater than 5000 nM in test [1], greater than 5000 nM in test [2], greater than 5000 nM in test [3] and 1080 nM in test [4].

With `Cc1cc(=O)n(C2CCCC2)c2nc(Nc3ccc(N4CCC(N)C4)cc3)ncc12` (stereo not drawn), the 50% inhibitory concentration (IC50) in test [1] is greater than 5000 nM; in test [4], 64 nM.

For `CCc1cc(=O)n(C2CCCC2)c2nc(Nc3ccc(N4CCNCC4)cc3)ncc12`, the IC50 was greater than 5000 nM in test [1], greater than 5000 nM in test [2], greater than 5000 nM in test [3] and 655 nM in test [4].

As to `Cc1cc(=O)n(C2CCCC2)c2nc(Nc3ccc(N4CCN(C)CC4)cc3)ncc12`, the half-maximal inhibitory concentration (IC50) was greater than 5000 nM in test [1], greater than 5000 nM in test [2], greater than 5000 nM in test [3] and 18 nM in test [4].

For `Cc1cc(=O)n(C2CCCC2)c2nc(Nc3ccc(N4C[C@@H](C)N[C@@H](C)C4)cc3)ncc12`, the IC50 in test [1] is greater than 5000 nM; in test [2], greater than 5000 nM; in test [4] it was 240 nM.

Turning to `O=c1ccc2cnc(Nc3ccc(N4CCOCC4)cc3)nc2n1C1CCCC1`, the IC50 is 275 nM in test [1], 85 nM in test [2], 28 nM in test [3] and 10 nM in test [4].

On to `O=c1cc(C(F)(F)F)c2cnc(Nc3ccc(N4CCNCC4)cc3)nc2n1C1CCCC1`, for which the IC50 in test [1] was greater than 5000 nM; in test [2] it was greater than 5000 nM; in test [3] it was greater than 5000 nM; in test [4] it was 2650 nM.

For the molecule `O=c1ccc2cnc(Nc3ccc(N4CCC(CCCO)CC4)cc3)nc2n1C1CCCC1`, the IC50 was greater than 5000 nM in test [1] and 4550 nM in test [2].

As for `CN1CCN(c2ccc(Nc3ncc4ccc(=O)n(C5CCCC5)c4n3)cc2)CC1`, the values for the half-inhibitory concentration (IC50) in test [2], in test [3] and in test [4] were 39 nM, 14 nM and 7 nM, respectively.

`Cc1cc(=O)n(C2CCCC2)c2nc(Nc3ccc(N4CCNCC4)cc3)ncc12`: the IC50 was greater than 5000 nM in test [1] and 14 nM in test [4].

In the case of `O=c1ccc2cnc(Nc3ccc(N4CCNCC4)cc3)nc2n1C1CCCC1`, the IC50 in test [2] was 80 nM.

On to `Cc1cc(=O)n(C2CCCC2)c2nc(Nc3ccc(N4CCN(C=O)CC4)cc3)ncc12`, for which the half-inhibitory concentration (IC50) is greater than 5000 nM in test [1], greater than 5000 nM in test [2], greater than 5000 nM in test [3] and 161 nM in test [4].

In the case of `Cc1c(C)c2cnc(Nc3ccc(N4CCNCC4)cc3)nc2n(C2CCCC2)c1=O`, the IC50 in test [1] was greater than 5000 nM; in test [2], greater than 5000 nM; in test [4] it was 165 nM.

In the case of `Cc1cc(=O)n(C2CCCC2)c2nc(Nc3ccc(N4CCCCC4)cc3)ncc12`, the IC50 in test [3] is greater than 5000 nM; in test [4], 180 nM.

Take `O=c1ccc2cnc(Nc3ccc(N4CCCCC4)cc3)nc2n1C1CCCC1`: the IC50 is 570 nM in test [1], 246 nM in test [2], 660 nM in test [3] and 10 nM in test [4].

Turning to `Cc1cc(=O)n(C(C)C)c2nc(Nc3ccc(N4CCNCC4)cc3)ncc12`, the IC50 in test [1] was greater than 5000 nM; in test [2] it was greater than 5000 nM; in test [3], greater than 5000 nM; in test [4] it was 265 nM.

`Cc1cc(=O)n(C2CCCC2)c2nc(Nc3ccc(N4CCC(O)C4)cc3)ncc12` (stereo not drawn): the IC50 in test [1] was greater than 5000 nM; in test [4], 260 nM.
